Laboratory results published in ChEMBL document CHEMBL3751698, “5,7-Disubstituted-[1,2,4]triazolo[1,5-a][1,3,5]triazines as pharmacological tools to explore the antagonist selectivity profiles toward adenosine receptors” (Eur J Med Chem, 2016).

Assays:
Adenosine receptor A3 = target: T1, Adenosine receptor A3 (Homo sapiens, UniProt P0DMS8); experiment: Displacement of [3H]HEMADO from human A3 adenosine receptor expressed in CHO cell membranes
T1 sequence (P0DMS8 whole entry): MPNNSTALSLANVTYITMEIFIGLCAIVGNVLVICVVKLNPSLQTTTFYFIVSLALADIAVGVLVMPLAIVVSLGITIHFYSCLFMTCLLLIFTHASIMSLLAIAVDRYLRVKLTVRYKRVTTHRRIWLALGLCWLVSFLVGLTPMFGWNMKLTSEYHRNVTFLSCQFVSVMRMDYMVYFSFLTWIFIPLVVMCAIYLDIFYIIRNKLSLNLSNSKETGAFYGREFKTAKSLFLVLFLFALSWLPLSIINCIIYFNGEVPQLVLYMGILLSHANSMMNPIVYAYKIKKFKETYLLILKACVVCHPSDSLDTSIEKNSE
Method in brief: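 Two-step centrifugation (1,000 x g, then 100,000 x g) of stably transfected CHO cells gave the membranes. Displacement of 1 nM [3H]HEMADO; nonspecific binding taken with 100 µM R-PIA. Ki computed from competition data.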

Homo sapiens [1] = species: Homo sapiens; experiment: Selectivity index, ratio of Ki for human A1 adenosine receptor to Ki for human A2A adenosine receptor
Homo sapiens [2] = species: Homo sapiens; experiment: Selectivity index, ratio of Ki for human A3 adenosine receptor to Ki for human A2A adenosine receptor
Adenosine receptor A1 = target: T2, Adenosine receptor A1 (Homo sapiens, UniProt P30542); experiment: Displacement of [3H]CCPA from human A1 adenosine receptor expressed in CHO cell membranes
T2 sequence (P30542 whole entry): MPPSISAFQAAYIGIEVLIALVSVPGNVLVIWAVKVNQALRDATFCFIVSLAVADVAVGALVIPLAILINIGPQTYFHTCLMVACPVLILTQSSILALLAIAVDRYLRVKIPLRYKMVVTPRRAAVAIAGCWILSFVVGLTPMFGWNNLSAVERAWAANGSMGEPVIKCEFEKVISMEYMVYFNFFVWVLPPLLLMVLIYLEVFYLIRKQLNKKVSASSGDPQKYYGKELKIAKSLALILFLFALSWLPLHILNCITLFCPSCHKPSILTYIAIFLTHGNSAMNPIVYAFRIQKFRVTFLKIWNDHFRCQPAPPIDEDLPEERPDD
Method in brief: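 Membranes from stably transfected CHO cells (1,000 x g spin to clear nuclei and debris, then 100,000 x g pellet), resuspended in binding buffer and frozen. Competition against 1 nM [3H]CCPA; nonspecific binding defined with 1 mM theophylline. Ki calculated from competition curves.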

Adenosine receptor A2a = Adenosine receptor A2a (Homo sapiens, UniProt P29274); experiment: Displacement of [3H]NECA from human A2A adenosine receptor expressed in CHO cell membranes
Method in brief: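 Crude membranes from stably transfected CHO cells, prepared by a two-step spin (1,000 x g, then 100,000 x g). Competition with 10 nM [3H]NECA, with nonspecific binding measured in presence of 100 µM R-PIA. Ki derived from competition experiments.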

Adenosine receptor A2b = target: T3, Adenosine receptor A2b (Homo sapiens, UniProt P29275); experiment: Antagonist activity at human A2B adenosine receptor expressed in CHO cell membranes assessed as inhibition of NECA stimulated adenylyl cyclase activity; format: functional, cell-based
T3 sequence (P29275 whole entry): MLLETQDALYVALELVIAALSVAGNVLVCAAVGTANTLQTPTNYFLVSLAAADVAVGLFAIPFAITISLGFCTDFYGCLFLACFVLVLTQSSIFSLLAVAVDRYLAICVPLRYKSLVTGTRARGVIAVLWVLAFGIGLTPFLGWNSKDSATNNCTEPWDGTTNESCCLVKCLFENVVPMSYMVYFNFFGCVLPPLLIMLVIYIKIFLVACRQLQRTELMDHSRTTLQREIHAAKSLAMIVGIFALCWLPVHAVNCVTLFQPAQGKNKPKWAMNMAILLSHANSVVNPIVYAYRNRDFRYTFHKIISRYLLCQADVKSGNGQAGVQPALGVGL
Method in brief: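 CHO cells stably expressing hA2B; crude membranes from a single high-speed spin, resuspended in 50 mM Tris/HCl pH 7.4 and used fresh. Incubated 20 min with about 150,000 cpm [α-32P]ATP in a mixture without EDTA and NaCl. IC50 for inhibition of NECA-stimulated cyclase obtained by Hill equation fit.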

Adenosine receptor A2a, sequence (P29274 whole entry): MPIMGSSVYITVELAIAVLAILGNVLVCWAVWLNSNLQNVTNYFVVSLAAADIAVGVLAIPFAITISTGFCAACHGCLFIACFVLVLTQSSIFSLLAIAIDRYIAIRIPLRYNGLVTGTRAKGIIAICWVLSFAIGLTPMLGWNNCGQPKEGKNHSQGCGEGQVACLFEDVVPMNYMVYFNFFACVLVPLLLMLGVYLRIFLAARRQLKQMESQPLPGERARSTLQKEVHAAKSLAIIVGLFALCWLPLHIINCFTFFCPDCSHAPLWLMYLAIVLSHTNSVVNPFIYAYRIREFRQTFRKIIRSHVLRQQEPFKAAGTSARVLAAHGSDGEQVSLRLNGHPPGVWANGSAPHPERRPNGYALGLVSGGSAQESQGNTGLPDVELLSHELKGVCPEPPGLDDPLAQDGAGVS

| Ki (Adenosine receptor A3) | Ratio Ki (Homo sapiens [1]) | Ratio Ki (Homo sapiens [2]) | Ki (Adenosine receptor A1; read-out: Ki) | Ki (Adenosine receptor A2a) | IC50 (Adenosine receptor A2b) | Ki (Adenosine receptor A1; cho) | Compound |
| --- | --- | --- | --- | --- | --- | --- | --- |
| 257 nM | 18.2 | 0.65 | 7150 nM | 393 nM | > 30000 nM |  | CC(C)Nc1nc(NC(=O)Cc2ccccc2)n2nc(-c3ccco3)nc2n1 |
| 286 nM | 42.8 | 12.1 | 1010 nM | 23.6 nM | > 30000 nM |  | O=C(Cc1ccccc1)Nc1nc(NC2CCCCC2)nc2nc(-c3ccco3)nn12 |
| > 100000 nM | > 110 | > 110 | > 100000 nM | 905 nM | > 30000 nM |  | Fc1ccc(CNc2nc(Oc3ccccc3)nc3nc(-c4ccco4)nn23)cc1 |
| 75.3 nM | 68.3 | 3.45 | 1490 nM | 21.8 nM | > 30000 nM |  | Fc1ccc(CNc2nc(NCc3ccccc3)nc3nc(-c4ccco4)nn23)cc1 |
| 170 nM | 13.6 | 1.96 | 1180 nM | 86.9 nM | > 30000 nM |  | CC(C)Nc1nc(NC(=O)Nc2ccccc2)n2nc(-c3ccco3)nc2n1 |
| 30.8 nM | 85.2 | 27.7 | 94.6 nM | 1.11 nM | 2210 nM |  | Nc1nc(NCc2ccccc2)nc2nc(-c3ccco3)nn12 |
| 370 nM | 38.8 | 104 | 138 nM | 3.56 nM | 13400 nM |  | Nc1nc(NC2CCCCC2)nc2nc(-c3ccco3)nn12 |
| 294 nM | 6.7 | 2.6 | 757 nM | 113 nM | > 30000 nM |  | c1ccc(Oc2nc(NC3CCCCC3)n3nc(-c4ccco4)nc3n2)cc1 |
| 114 nM | > 253 | 0.29 | > 100000 nM | 394 nM | > 30000 nM |  | CC(C)Nc1nc(NCc2ccccc2)n2nc(-c3ccco3)nc2n1 |
| 905 nM | 2.52 | 6.33 | 361 nM | 143 nM | > 30000 nM |  | CNc1nc(NC2CCCCC2)n2nc(-c3ccco3)nc2n1 |
| 1560 nM | 52.1 | 31.6 | 2570 nM | 49.3 nM | > 30000 nM |  | CNc1nc(N)n2nc(-c3ccco3)nc2n1 |
| 455 nM | 4.2 | 29.9 | 63.9 nM | 15.2 nM | > 30000 nM |  | c1ccc(CNc2nc(NC3CCCCC3)n3nc(-c4ccco4)nc3n2)cc1 |
| 129 nM | 1.73 | 0.73 | 306 nM | 177 nM | > 30000 nM |  | c1coc(-c2nc3nc(NC4CCCCC4)nc(NC4CCCCC4)n3n2)c1 |
| 105 nM | 2.02 | 0.26 | 801 nM | 397 nM | > 30000 nM |  | CC(C)Nc1nc(NC2CCCCC2)n2nc(-c3ccco3)nc2n1 |
| 349 nM | 120 | 44.3 | 946 nM | 7.87 nM | > 30000 nM |  | O=C(Nc1ccccc1)Nc1nc(NC2CCCCC2)nc2nc(-c3ccco3)nn12 |
| 275 nM | 16 | 1.59 | 2770 nM | 173 nM | > 30000 nM |  | CNc1nc(NCc2ccccc2)n2nc(-c3ccco3)nc2n1 |

| Ki (Adenosine receptor A3) | Ratio Ki (Homo sapiens [1]) | Ratio Ki (Homo sapiens [2]) | Ki (Adenosine receptor A1; read-out: Ki) | Ki (Adenosine receptor A2a) | IC50 (Adenosine receptor A2b) | Ki (Adenosine receptor A1; cho) | Compound |
| --- | --- | --- | --- | --- | --- | --- | --- |
|  |  |  |  |  |  | ND(Insoluble) | c1ccc(CNc2nc(NC3CCCCC3)nc3nc(-c4ccco4)nn23)cc1 |
| 1670 nM | 29.9 | 5.57 | 8960 nM | 300 nM | > 30000 nM |  | CNc1nc(NC(=O)Cc2ccccc2)n2nc(-c3ccco3)nc2n1 |
| 572 nM | 38.6 | 5.74 | 3850 nM | 99.6 nM | > 30000 nM |  | CNc1nc(NC(=O)Nc2ccccc2)n2nc(-c3ccco3)nc2n1 |
| 45.5 nM | 125 | 8.44 | 676 nM | 5.39 nM | 7620 nM |  | O=C(Cc1ccccc1)Nc1nc(NCc2ccccc2)nc2nc(-c3ccco3)nn12 |
| 1300 nM | > 893 | 11.6 | > 100000 nM | 112 nM | > 30000 nM |  | Fc1ccc(CNc2nc(NC3CCCCC3)nc3nc(-c4ccco4)nn23)cc1 |
| 13400 nM | 11.3 | 6.23 | 24400 nM | 2150 nM | > 30000 nM |  | CC(C)Nc1nc(NC(=O)c2ccccc2)n2nc(-c3ccco3)nc2n1 |
| 250 nM | 15.2 | 2.63 | 1450 nM | 95.2 nM | > 30000 nM |  | O=C(Nc1nc(NCc2ccccc2)nc2nc(-c3ccco3)nn12)c1ccccc1 |
| 8500 nM | 7.41 | 8.33 | 7560 nM | 1020 nM | > 30000 nM |  | O=C(Nc1nc(NC2CCCCC2)nc2nc(-c3ccco3)nn12)c1ccccc1 |
| 375 nM | > 178 | 0.67 | > 100000 nM | 560 nM | > 30000 nM |  | c1ccc(CNc2nc(Oc3ccccc3)nc3nc(-c4ccco4)nn23)cc1 |
| 29.7 nM | 216 | 20.6 | 311 nM | 1.44 nM | 4360 nM |  | O=C(Nc1ccccc1)Nc1nc(NCc2ccccc2)nc2nc(-c3ccco3)nn12 |
| 123 nM | > 2290 | 2.82 | > 100000 nM | 43.6 nM | > 30000 nM |  | Fc1ccc(CNc2nc(NCc3ccc(F)cc3)n3nc(-c4ccco4)nc3n2)cc1 |
| 37 nM | 38.4 | 1.81 | 784 nM | 20.4 nM | 11800 nM |  | c1ccc(CNc2nc(NCc3ccccc3)n3nc(-c4ccco4)nc3n2)cc1 |
| 568 nM | 66.5 | 8.76 | 4310 nM | 64.8 nM | > 30000 nM |  | CC(C)Nc1nc(N)n2nc(-c3ccco3)nc2n1 |
| 557 nM | 13.1 | 2.37 | 3080 nM | 235 nM | > 30000 nM |  | CNc1nc(NCc2ccc(F)cc2)n2nc(-c3ccco3)nc2n1 |
| 9240 nM | 54.1 | 47.6 | 10500 nM | 194 nM | > 30000 nM |  | CNc1nc(NC(=O)c2ccccc2)n2nc(-c3ccco3)nc2n1 |
